# According to ChEMBL document CHEMBL4177761, “Highlights of the Structure-Activity Relationships of Benzimidazole Linked Pyrrolidines Leading to the Discovery of the Hepatitis C Virus NS5A Inhibitor Pibrentasvir (ABT-530)” (J Med Chem, 2018):
# Where a chain is given by its changes, count along the chain named.
# Legend:
# [1] = Tmax in mouse at 5 mg/kg, po by LC-MS method; assay type: ADME, organism-based; conditions: in vivo
# [2] = Intrinsic clearance in human microsomes; assay type: ADME, Microsome
# [3] = molecular target: T1, Nonstructural protein 5A (Hepatitis C virus) (UniProt Q5L478); test: Inhibition of NS5A M28T mutant in HuH7 cell infected HCV genotype 1a H77 assessed as decrease in viral replication after 4 days by luciferase reporter gene assay relative to wild type protein; conditions: Hepatitis C virus (isolate H77)
# T1 sequence (whole entry): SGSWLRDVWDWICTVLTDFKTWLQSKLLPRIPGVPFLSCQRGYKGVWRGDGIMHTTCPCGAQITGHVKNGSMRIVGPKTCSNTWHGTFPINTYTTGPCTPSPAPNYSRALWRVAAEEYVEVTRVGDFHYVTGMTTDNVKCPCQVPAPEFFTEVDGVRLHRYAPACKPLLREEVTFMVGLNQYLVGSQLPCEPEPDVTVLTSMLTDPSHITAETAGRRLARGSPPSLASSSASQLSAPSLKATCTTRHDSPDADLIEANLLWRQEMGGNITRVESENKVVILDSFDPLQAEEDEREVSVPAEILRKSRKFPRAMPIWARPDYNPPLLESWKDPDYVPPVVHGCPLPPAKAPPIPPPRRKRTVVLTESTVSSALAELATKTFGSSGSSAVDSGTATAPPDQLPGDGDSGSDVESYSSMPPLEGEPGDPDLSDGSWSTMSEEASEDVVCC
# In short: (§1)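 Stable subgenomic luciferase replicons in Huh-7 cells: genotype 1a-H77 carrying NS5A substitutions M28T, Q30E, Q30R, Y93C, Y93H or Y93N, tested alongside the wild-type replicon. Cells are incubated 4 days with compound in DMEM with 5% FBS. Luciferase read-out, EC50 by 4-parameter logistic fit, and fold change versus wild type.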
# [4] = Lipophilicity, log D of the compound by HPLC method; assay type: physicochemical
# [5] = Intrinsic clearance in rat microsomes; assay type: ADME, Microsome
# [6] = Permeability of the compound by PAMPA; assay type: ADME; conditions: read-out: permeability
# [7] = molecular target: T1, Nonstructural protein 5A (Hepatitis C virus); test: Inhibition of NS5A Q30R mutant in HuH7 cell infected HCV genotype 1a H77 assessed as decrease in viral replication after 4 days by luciferase reporter gene assay relative to wild type protein; conditions: Hepatitis C virus (isolate H77); in short: as §1
# [8] = tested on: T2, Nonstructural protein 5A (Hepatitis C virus), Q5L478 [Y93H]; test: Inhibition of NS5A Y93H mutant in HuH7 cell infected HCV genotype 1b Con1 assessed as decrease in viral replication after 4 days by luciferase reporter gene assay relative to wild type protein; conditions: Hepatitis C virus (isolate Con1)
# T2 sequence (whole entry): T1 sequence (whole entry) with Y93H
# In short: as §1, with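 “1b-Con1” for “1a-H77”, “NS5A” for “NS5A substitutions M28T, Q30E, Q30R, Y93C,”, “from a” for “by”, “expressed as” for “and”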
# [9] = AUC (0 to infinity) in mouse at 5 mg/kg, po by LC-MS method; assay type: ADME, organism-based; parameters: dose 5 mg/kg, route oral, time infinity; conditions: in vivo
# [10] = AUC (0 to infinity) in mouse at 5 mg/kg, iv by LC-MS method; assay type: ADME, organism-based; parameters: dose 5 mg/kg, time infinity, route intravenous; conditions: in vivo
# [11] = Solubility of the compound by CLND method; assay type: physicochemical
# [12] = molecular target: T1, Nonstructural protein 5A (Hepatitis C virus); test: Inhibition of NS5A Q30E mutant in HuH7 cell infected HCV genotype 1a H77 assessed as decrease in viral replication after 4 days by luciferase reporter gene assay relative to wild type protein; conditions: Hepatitis C virus (isolate H77); in short: as §1
# [13] = tested on: T3, Nonstructural protein 5A (Hepatitis C virus), Q5L478 [Y93C]; test: Inhibition of NS5A Y93C mutant in HuH7 cell infected HCV genotype 1a H77 assessed as decrease in viral replication after 4 days by luciferase reporter gene assay relative to wild type protein; conditions: Hepatitis C virus (isolate H77); in short: as §1
# T3 sequence (whole entry): T1 sequence (whole entry) with Y93C
# [14] = tested on: T2, Nonstructural protein 5A (Hepatitis C virus), Q5L478 [Y93H]; test: Inhibition of NS5A Y93H mutant in HuH7 cell infected HCV genotype 1a H77 assessed as decrease in viral replication after 4 days by luciferase reporter gene assay relative to wild type protein; conditions: Hepatitis C virus (isolate H77); in short: as §1
# [15] = Volume of distribution at steady state during terminal phase in mouse at 5 mg/kg, iv by LC-MS method; assay type: ADME, organism-based; conditions: in vivo, read-out: Vbeta
# [16] = tested on: T4, Nonstructural protein 5A (Hepatitis C virus), Q5L478 [Y93N]; test: Inhibition of NS5A Y93N mutant in HuH7 cell infected HCV genotype 1a H77 assessed as decrease in viral replication after 4 days by luciferase reporter gene assay relative to wild type protein; conditions: Hepatitis C virus (isolate H77); in short: as §1
# T4 sequence (whole entry): T1 sequence (whole entry) with Y93N
# [17] = Volume of distribution at steady state in mouse at 5 mg/kg, iv by LC-MS method; assay type: ADME, organism-based; conditions: in vivo, read-out: Vdss
# [18] = Cmax in mouse at 3 mg/kg, po by LC-MS method; assay type: ADME, organism-based; parameters: dose 3 mg/kg, route oral; conditions: in vivo
# In short: (§2)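 Single dose, 3 mg/kg, in mouse or rat. IV vehicle: DMSO:Tween 80:PEG-400:D5W 2:5:20:73 (v/v). PO vehicle: Phosol 53 MCT:PEG-400:Poloxamer 124:Cremophor RH40 40:20:20:20 (w/w). Acetonitrile protein precipitation, then LC-MS/MS in negative-ion MRM against an internal standard; LOQ ~20 ng/mL.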
# [19] = Tmax in mouse at 3 mg/kg, po by LC-MS method; assay type: ADME, organism-based; conditions: in vivo
# [20] = Drug level in mouse at 3 mg/kg, po at 24 hrs by LC-MS method; assay type: ADME, organism-based; conditions: in vivo, read-out: Drug uptake; in short: as §2
# [21] = AUC (0 to infinity) in mouse at 3 mg/kg, po by LC-MS method; assay type: ADME, organism-based; parameters: dose 3 mg/kg, route oral, time infinity; conditions: in vivo; in short: as §2
# [22] = Half life in mouse at 3 mg/kg, iv by LC-MS method; assay type: ADME, organism-based; conditions: in vivo; in short: as §2
# [23] = Oral bioavailability in mouse at 3 mg/kg by LC-MS method; assay type: ADME, organism-based; conditions: in vivo; in short: as §2
# [24] = AUC (0 to infinity) in mouse at 3 mg/kg, iv by LC-MS method; assay type: ADME, organism-based; parameters: dose 3 mg/kg, route intravenous, time infinity; conditions: in vivo; in short: as §2
# [25] = Half life in mouse at 3 mg/kg, po by LC-MS method; assay type: ADME, organism-based; conditions: in vivo; in short: as §2
# [26] = Volume of distribution at steady state during terminal phase in mouse at 3 mg/kg, iv by LC-MS method; assay type: ADME, organism-based; conditions: in vivo, read-out: Vbeta
# In short: (§3)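 Mice received a single 3 mg/kg IV dose in 2:5:20:73 (v/v) DMSO:Tween 80:PEG-400:D5W. Heparinized plasma taken at 0.1, 0.25, 0.5, 1, 2, 4, 6, 9, 12 and 24 h. Samples precipitated with acetonitrile and assayed by negative-ion MRM LC-MS. Quantified by unweighted linear regression of parent/internal-standard area ratio against spiked standards; LOQ ~20 ng/mL.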
# [27] = Volume of distribution at steady state in mouse at 3 mg/kg, iv by LC-MS method; assay type: ADME, organism-based; conditions: in vivo, read-out: Vdss; in short: as §3
# [28] = Plasma clearance in mouse at 3 mg/kg, iv by LC-MS method; assay type: ADME, organism-based; in short: as §2
Structure (SMILES),CLint scaled [2] [mL/min/kg],logD [4],CLint scaled [5] [mL/min/kg],Papp [6] [×10⁻⁶ cm/s],solubility kinetic [11] [µM],Cmax [18] [nM],Tmax [19] [h],concentration at 24 h [20] [nM],AUC(0-inf) [21] [ng·h/mL],other results
COC(=O)N[C@H](C(=O)N1CCC[C@H]1c1nc2ccc([C@H]3CC[C@H](c4ccc5nc([C@@H]6CCCN6C(=O)[C@@H](NC(=O)OC)C(C)C)[nH]c5c4)N3c3ccc(C(C)(C)C)cc3)cc2[nH]1)C(C)C,122,5.3,167,0.14,1.6,,,,,Tmax [1]: 1.67 h; fold change (FC) [3]: 4; fold change (FC) [7]: 14; fold change (FC) [8]: 2; AUC(0-inf) [9]: 1390 ng·h/mL; AUC(0-inf) [10]: 13100 ng·h/mL; fold change (FC) [12]: 61; fold change (FC) [13]: 7; fold change (FC) [14]: 216; Vd [15]: 1.11 L/kg; fold change (FC) [16]: 510; Vd [17]: 0.65 L/kg
COC(=O)N[C@H](C(=O)N1CCC[C@H]1c1nc2cc(F)c([C@H]3CC[C@H](c4cc5[nH]c([C@@H]6CCCN6C(=O)[C@@H](NC(=O)OC)C(C)C)nc5cc4F)N3c3cc(F)c(N4CCC(c5ccc(F)cc5)CC4)c(F)c3)cc2[nH]1)C(C)C,,,,,,1710,24,1710,26100,
COC(=O)N[C@H](C(=O)N1CCC[C@H]1c1nc2ccc([C@H]3CC[C@H](c4ccc5nc([C@@H]6CCCN6C(=O)[C@@H](NC(=O)OC)C(C)C)[nH]c5c4)N3c3ccc(N4CCCCC4)c(F)c3)cc2[nH]1)C(C)C,140,4.7,162,0.01,2.5,,,,2000,
COC(=O)N[C@H](C(=O)N1CCC[C@H]1c1nc2ccc([C@H]3CC[C@H](c4ccc5nc([C@@H]6CCCN6C(=O)[C@@H](NC(=O)OC)C(C)C)[nH]c5c4)N3c3cc(Cl)c(N4CCCCC4)c(Cl)c3)cc2[nH]1)C(C)C,< 25,5.9,50,0.03,< 0.6,,,,960,
COC(=O)N[C@H](C(=O)N1CCC[C@H]1c1nc2cc([C@H]3CC[C@H](c4cc5nc([C@@H]6CCCN6C(=O)[C@@H](NC(=O)OC)C(C)C)[nH]c5cc4F)N3c3cc(F)c(N4CCC(c5ccccc5)CC4)c(F)c3)c(F)cc2[nH]1)C(C)C,,,,,,754,24,754,14000,
COC(=O)N[C@H](C(=O)N1CCC[C@H]1C(=O)Nc1ccc([C@@H]2CC[C@@H](c3ccc(NC(=O)[C@@H]4CCCN4C(=O)[C@@H](NC(=O)OC)C(C)C)cc3)N2c2ccc(C(C)(C)C)cc2)cc1)C(C)C [OMBITASVIR],,,,,,636,7,205,11000,fold change (FC) [3]: 8960; half-life [22]: 11 h; bioavailability [23]: 41.7%; AUC(0-inf) [24]: 26400 ng·h/mL; fold change (FC) [7]: 800; half-life [25]: 11.7 h; fold change (FC) [8]: 77; Vd [26]: 1.8 L/kg; Vd [27]: 1.67 L/kg; fold change (FC) [13]: 1680; clearance [28]: 1.83 mL/min/kg; fold change (FC) [14]: 41400; fold change (FC) [16]: 66700
COC(=O)N[C@H](C(=O)N1CCC[C@H]1c1nc2ccc([C@H]3CC[C@H](c4ccc5nc([C@@H]6CCCN6C(=O)[C@@H](NC(=O)OC)C(C)C)[nH]c5c4)N3c3ccc(N4CCOCC4)cc3)cc2[nH]1)C(C)C,113,3.2,108,0.73,14.2,,,,2,
